From PMC9722229 (European journal of pharmacology, 2019)
Where two headings read alike, the source gives them in different places.

Tests used:
hERG channel = hERG channel (Homo sapiens, UniProt Q12809)
[1] = tested on: conditioned fear behavior; assay: Single prolonged stress; type: in vivo, rat; conditions: SPS rats, D-578 10 mg/kg, paroxetine 5 mg/kg; for Freezing behavior during the extinction retention session (SPS-induced deficit) / Freezing behavior during the extinction session (SPS-induced deficit): i.p. 90 min prior to each session; for Shock reactivity during acquisition compared to the control group: i.p., five 1 mA shocks
D1 = D1 (Homo sapiens, UniProt P21728); assay: NIMH PDSP receptor binding assay; conditions: read-out: % Inhibition of Binding at 10 μM D-578
5HT5a = 5HT5a (Homo sapiens, UniProt P47898); assay: NIMH PDSP receptor binding assay; conditions: read-out: % Inhibition of Binding at 10 μM D-578
V1A = V1A (Homo sapiens, UniProt P37288); assay: NIMH PDSP receptor binding assay; conditions: read-out: % Inhibition of Binding at 10 μM D-578
SERT = SERT (Rattus norvegicus, UniProt P31652); assay: Inhibition of [3H]5-HT uptake in rat cerebral cortex synaptosomes; type: biochemical
H4 = H4 (Homo sapiens, UniProt Q9H3N8); assay: NIMH PDSP receptor binding assay; conditions: read-out: % Inhibition of Binding at 10 μM D-578
V2 = V2 (Homo sapiens, UniProt P30518); assay: NIMH PDSP receptor binding assay; conditions: read-out: % Inhibition of Binding at 10 μM D-578
μ-Opioid = μ-Opioid (Homo sapiens, UniProt P35372); assay: NIMH PDSP receptor binding assay; conditions: read-out: % Inhibition of Binding at 10 μM D-578
5HT7 = 5HT7 (Homo sapiens, UniProt P34969); assay: NIMH PDSP receptor binding assay; conditions: read-out: % Inhibition of Binding at 10 μM D-578
M1 = M1 (Homo sapiens, UniProt P11229); assay: biochemical; conditions: read-out: % Inhibition of Binding at 10 μM D-578
Alpha2C = Alpha2C (Homo sapiens, UniProt P18825); assay: NIMH PDSP receptor binding assay
cloned human SERT = cloned human SERT (Homo sapiens, UniProt P31645); type: cell-based
Alpha1D = Alpha1D (Homo sapiens, UniProt P25100); assay: NIMH PDSP receptor binding assay; conditions: read-out: % Inhibition of Binding at 10 μM D-578
Alpha2B = Alpha2B (Homo sapiens, UniProt P18089); assay: NIMH PDSP receptor binding assay; conditions: read-out: % Inhibition of Binding at 10 μM D-578
5HT1b = 5HT1b (Homo sapiens, UniProt P28222); assay: NIMH PDSP receptor binding assay; conditions: read-out: % Inhibition of Binding at 10 μM D-578
Alpha1A = Alpha1A (Homo sapiens, UniProt P35348); assay: NIMH PDSP receptor binding assay; conditions: read-out: % Inhibition of Binding at 10 μM D-578
M2 = M2 (Homo sapiens, UniProt P08172); assay: biochemical; conditions: read-out: % Inhibition of Binding at 10 μM D-578
5HT1d = 5HT1d (Homo sapiens, UniProt P28221); assay: NIMH PDSP receptor binding assay
cloned human NET = cloned human NET (Homo sapiens, UniProt P23975); assay: cell-based; type: cell-based
H3 = H3 (Homo sapiens, UniProt Q9Y5N1); assay: NIMH PDSP receptor binding assay; conditions: read-out: % Inhibition of Binding at 10 μM D-578
κ-opioid = κ-opioid (Homo sapiens, UniProt P41145); assay: NIMH PDSP receptor binding assay
Beta1 = Beta1 (Homo sapiens, UniProt P08588); assay: NIMH PDSP receptor binding assay; conditions: read-out: % Inhibition of Binding at 10 μM D-578
M5 = M5 (Homo sapiens, UniProt P08912); assay: biochemical; type: binding
cloned human DAT = cloned human DAT (Homo sapiens, UniProt Q01959); assay: Inhibition of [3H]DA uptake in HEK 293 cells expressing cloned human transporter; type: cell-based
D2 = D2 (Homo sapiens, UniProt P14416); assay: NIMH PDSP receptor binding assay
D5 = D5 (Homo sapiens, UniProt P21918); assay: NIMH PDSP receptor binding assay; conditions: read-out: % Inhibition of Binding at 10 μM D-578
BZP Rat Brain Site = assay: NIMH PDSP receptor binding assay; conditions: 3H-Flunitrazepam, mean of 4 determinations
D4 = D4 (Homo sapiens, UniProt P21917); assay: NIMH PDSP receptor binding assay; conditions: read-out: % Inhibition of Binding at 10 μM D-578
DAT = DAT (Rattus norvegicus, UniProt P23977); assay: Inhibition of [3H]DA uptake in rat striatum synaptosomes; type: biochemical
[2] = tested on: immobility in the forced swimming test; assay: Forced swimming test in rats after oral administration; type: in vivo, rat; conditions: for Immobility in the rat forced swimming test compared to vehicle: sub-chronic, 1 h before test, mesylate salt
Method in brief: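 Male Sprague-Dawley rats (200-225 g), naive, used once, were given a Porsolt two-session test. The pretest was a 15 min swim and the test a 5 min swim 24 h later, in a 24.5 × 35.5 cm cylinder with 22 cm water at 24-25 °C. Mesylate salt in 3% β-hydroxypropyl cyclodextrin/saline was given p.o. 15 min after pretest and 1 h before test. Blinded video scoring of immobility; one-way ANOVA.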

5HT2c = 5HT2c (Homo sapiens, UniProt P28335); assay: NIMH PDSP receptor binding assay
5HT6 = 5HT6 (Homo sapiens, UniProt P50406); assay: NIMH PDSP receptor binding assay; conditions: read-out: % Inhibition of Binding at 10 μM D-578
GABA A = assay: NIMH PDSP receptor binding assay; conditions: [3H]Muscimol, mean of 4 determinations
D3 = D3 (Homo sapiens, UniProt P35462); assay: NIMH PDSP receptor binding assay
Oxytocin = Oxytocin (Homo sapiens, UniProt P30559); assay: NIMH PDSP receptor binding assay
Alpha1B = Alpha1B (Homo sapiens, UniProt P35368); assay: NIMH PDSP receptor binding assay; conditions: read-out: % Inhibition of Binding at 10 μM D-578
5HT2b = 5HT2b (Homo sapiens, UniProt P41595); assay: NIMH PDSP receptor binding assay
Beta2 = Beta2 (Homo sapiens, UniProt P07550); assay: NIMH PDSP receptor binding assay
M3 = M3 (Homo sapiens, UniProt P20309); assay: biochemical; conditions: read-out: % Inhibition of Binding at 10 μM D-578
mGlur5 = mGlur5 (Rattus norvegicus, UniProt P31424); assay: NIMH PDSP receptor binding assay; conditions: read-out: % Inhibition of Binding at 10 μM D-578
5HT1a = 5HT1a (Homo sapiens, UniProt P08908); assay: NIMH PDSP receptor binding assay; conditions: read-out: % Inhibition of Binding at 10 μM D-578
[3] = Oral absorption and brain penetration; type: in vivo; conditions: unpublished data
M4 = M4 (Homo sapiens, UniProt P08173); assay: biochemical; type: binding
δ-opioid = δ-opioid (Homo sapiens, UniProt P41143); assay: NIMH PDSP receptor binding assay; conditions: read-out: % Inhibition of Binding at 10 μM D-578
V1B = V1B (Homo sapiens, UniProt P47901); assay: NIMH PDSP receptor binding assay; conditions: read-out: % Inhibition of Binding at 10 μM D-578
5HT3 = 5HT3 (Homo sapiens, UniProt P46098); assay: NIMH PDSP receptor binding assay; conditions: read-out: % Inhibition of Binding at 10 μM D-578
Alpha2A = Alpha2A (Homo sapiens, UniProt P08913); assay: NIMH PDSP receptor binding assay; conditions: read-out: % Inhibition of Binding at 10 μM D-578
Beta3 = Beta3 (Homo sapiens, UniProt P13945); assay: NIMH PDSP receptor binding assay
H2 = H2 (Homo sapiens, UniProt P25021); assay: NIMH PDSP receptor binding assay
5HT2a = 5HT2a (Homo sapiens, UniProt P28223); assay: NIMH PDSP receptor binding assay
locomotor activity = assay: Locomotor activity test; type: in vivo, rat; conditions: 25 mg/kg oral, rats, up to 120 min
Method in brief: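 Sprague-Dawley rats were acclimated for 1 h in automated activity chambers, then dosed by oral gavage with test compound (25 mg/kg) or vehicle. Distance travelled was recorded for 2 h after dosing, matching the forced-swim timing. n = 4-7 rats/group.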

PBR = PBR (Rattus norvegicus, UniProt P16257); assay: NIMH PDSP receptor binding assay; conditions: read-out: % Inhibition of Binding at 10 μM D-578
H1 = H1 (Homo sapiens, UniProt P35367); assay: NIMH PDSP receptor binding assay; conditions: read-out: % Inhibition of Binding at 10 μM D-578
[4] = read-out: % Inhibition of Binding at 10 μM D-578

Chain of hERG channel (Q12809 whole entry): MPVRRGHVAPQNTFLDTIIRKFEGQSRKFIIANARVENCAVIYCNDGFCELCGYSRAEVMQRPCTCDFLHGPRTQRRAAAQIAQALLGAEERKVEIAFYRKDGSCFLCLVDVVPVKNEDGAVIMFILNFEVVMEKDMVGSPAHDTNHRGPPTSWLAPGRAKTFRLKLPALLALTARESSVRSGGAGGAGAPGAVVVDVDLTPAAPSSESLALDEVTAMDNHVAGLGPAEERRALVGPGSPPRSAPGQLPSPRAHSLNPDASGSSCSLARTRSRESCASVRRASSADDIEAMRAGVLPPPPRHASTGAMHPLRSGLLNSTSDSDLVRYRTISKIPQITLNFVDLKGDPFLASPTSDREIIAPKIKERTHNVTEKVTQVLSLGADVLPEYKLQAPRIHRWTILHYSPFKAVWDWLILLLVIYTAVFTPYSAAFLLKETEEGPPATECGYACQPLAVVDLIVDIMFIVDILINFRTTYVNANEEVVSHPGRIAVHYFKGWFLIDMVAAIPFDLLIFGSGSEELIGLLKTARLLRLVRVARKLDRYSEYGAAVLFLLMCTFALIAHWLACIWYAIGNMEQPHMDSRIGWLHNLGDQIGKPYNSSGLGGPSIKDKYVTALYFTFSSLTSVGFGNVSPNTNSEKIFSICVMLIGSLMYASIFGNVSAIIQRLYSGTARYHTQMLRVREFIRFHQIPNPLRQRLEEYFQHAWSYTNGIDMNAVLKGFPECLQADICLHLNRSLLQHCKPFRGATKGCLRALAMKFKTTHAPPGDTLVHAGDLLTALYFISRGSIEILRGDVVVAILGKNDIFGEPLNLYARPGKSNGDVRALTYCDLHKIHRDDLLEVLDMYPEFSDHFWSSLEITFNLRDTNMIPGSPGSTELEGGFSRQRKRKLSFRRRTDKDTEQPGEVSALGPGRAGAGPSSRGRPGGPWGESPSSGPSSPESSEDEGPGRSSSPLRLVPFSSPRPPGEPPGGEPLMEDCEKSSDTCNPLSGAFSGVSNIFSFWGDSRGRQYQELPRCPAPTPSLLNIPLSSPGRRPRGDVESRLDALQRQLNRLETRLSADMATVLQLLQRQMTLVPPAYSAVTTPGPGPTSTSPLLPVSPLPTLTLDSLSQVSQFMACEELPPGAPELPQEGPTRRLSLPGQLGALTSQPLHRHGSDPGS
Chain of D2 (P14416 whole entry): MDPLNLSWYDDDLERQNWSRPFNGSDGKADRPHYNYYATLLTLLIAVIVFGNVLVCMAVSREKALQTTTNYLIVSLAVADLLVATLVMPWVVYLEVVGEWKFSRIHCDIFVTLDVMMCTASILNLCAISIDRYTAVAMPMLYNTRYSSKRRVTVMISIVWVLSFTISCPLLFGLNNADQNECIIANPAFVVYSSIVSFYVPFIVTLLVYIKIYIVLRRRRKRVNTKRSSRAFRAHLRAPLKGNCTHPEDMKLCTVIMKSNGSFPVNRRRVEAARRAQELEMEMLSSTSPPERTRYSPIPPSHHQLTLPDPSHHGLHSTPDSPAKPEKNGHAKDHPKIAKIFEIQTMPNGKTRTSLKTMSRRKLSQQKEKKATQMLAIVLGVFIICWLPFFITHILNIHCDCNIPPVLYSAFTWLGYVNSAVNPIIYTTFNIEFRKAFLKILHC
Chain of M4 (P08173 whole entry): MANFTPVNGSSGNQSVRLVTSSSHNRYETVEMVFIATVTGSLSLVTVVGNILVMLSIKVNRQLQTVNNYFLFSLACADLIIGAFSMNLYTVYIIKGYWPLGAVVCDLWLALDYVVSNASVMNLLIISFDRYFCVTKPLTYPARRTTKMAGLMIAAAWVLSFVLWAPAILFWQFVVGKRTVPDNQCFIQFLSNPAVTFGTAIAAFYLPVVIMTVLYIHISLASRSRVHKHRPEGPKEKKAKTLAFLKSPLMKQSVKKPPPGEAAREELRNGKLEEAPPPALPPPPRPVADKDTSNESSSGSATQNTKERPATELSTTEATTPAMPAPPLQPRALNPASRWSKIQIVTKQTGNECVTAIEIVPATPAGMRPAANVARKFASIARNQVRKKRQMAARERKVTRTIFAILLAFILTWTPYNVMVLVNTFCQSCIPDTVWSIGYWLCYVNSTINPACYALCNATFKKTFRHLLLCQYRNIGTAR
Chain of Beta2 (P07550 whole entry): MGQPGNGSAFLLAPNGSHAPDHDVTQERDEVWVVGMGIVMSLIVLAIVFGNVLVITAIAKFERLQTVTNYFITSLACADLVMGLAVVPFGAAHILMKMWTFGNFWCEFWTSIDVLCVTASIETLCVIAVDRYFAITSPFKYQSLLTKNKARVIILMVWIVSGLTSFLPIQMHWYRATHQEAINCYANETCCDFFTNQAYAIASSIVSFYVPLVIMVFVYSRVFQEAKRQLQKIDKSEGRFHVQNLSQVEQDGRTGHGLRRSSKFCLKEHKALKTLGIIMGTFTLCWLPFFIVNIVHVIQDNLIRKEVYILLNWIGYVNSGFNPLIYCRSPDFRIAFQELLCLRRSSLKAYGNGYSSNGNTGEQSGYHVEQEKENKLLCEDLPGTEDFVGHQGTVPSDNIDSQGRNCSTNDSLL
Chain of 5HT2c (P28335 33-458): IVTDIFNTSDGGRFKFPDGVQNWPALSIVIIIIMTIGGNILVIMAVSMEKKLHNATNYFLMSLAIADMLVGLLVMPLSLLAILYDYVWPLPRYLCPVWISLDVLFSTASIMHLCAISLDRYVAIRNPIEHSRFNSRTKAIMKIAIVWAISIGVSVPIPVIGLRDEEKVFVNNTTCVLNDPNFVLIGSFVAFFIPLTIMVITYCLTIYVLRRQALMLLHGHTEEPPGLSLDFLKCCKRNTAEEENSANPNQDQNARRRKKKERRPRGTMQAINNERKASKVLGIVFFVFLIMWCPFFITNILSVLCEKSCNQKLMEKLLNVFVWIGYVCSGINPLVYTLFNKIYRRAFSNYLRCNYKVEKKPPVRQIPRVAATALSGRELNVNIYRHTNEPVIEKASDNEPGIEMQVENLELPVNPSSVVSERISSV
Chain of M5 (P08912 whole entry): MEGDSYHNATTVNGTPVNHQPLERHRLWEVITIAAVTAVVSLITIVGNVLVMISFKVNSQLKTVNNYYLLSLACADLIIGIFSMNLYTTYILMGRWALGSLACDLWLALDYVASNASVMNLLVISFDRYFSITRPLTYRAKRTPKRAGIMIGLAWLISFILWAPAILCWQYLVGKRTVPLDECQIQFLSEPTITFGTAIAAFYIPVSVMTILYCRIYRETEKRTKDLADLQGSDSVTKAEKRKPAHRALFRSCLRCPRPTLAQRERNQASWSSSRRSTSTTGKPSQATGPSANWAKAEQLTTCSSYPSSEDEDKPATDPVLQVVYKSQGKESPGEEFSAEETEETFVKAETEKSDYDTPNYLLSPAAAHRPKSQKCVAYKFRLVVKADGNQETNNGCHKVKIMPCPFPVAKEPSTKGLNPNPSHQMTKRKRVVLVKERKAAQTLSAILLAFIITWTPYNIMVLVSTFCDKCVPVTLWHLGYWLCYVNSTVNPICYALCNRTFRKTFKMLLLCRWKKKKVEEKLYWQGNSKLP
Chain of Alpha2C (P18825 whole entry): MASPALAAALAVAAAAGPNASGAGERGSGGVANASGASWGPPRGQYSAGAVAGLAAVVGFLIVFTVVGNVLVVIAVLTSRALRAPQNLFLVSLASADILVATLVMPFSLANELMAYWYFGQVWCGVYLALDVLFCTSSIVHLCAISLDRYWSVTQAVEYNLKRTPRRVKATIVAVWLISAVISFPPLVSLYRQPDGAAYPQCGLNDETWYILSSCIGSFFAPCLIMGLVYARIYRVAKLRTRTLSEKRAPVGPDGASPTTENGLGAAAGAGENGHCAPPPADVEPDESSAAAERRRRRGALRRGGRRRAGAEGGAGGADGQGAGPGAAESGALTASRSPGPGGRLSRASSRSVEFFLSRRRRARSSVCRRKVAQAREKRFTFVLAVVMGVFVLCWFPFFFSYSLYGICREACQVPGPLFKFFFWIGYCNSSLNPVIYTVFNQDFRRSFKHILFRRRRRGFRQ
Chain of cloned human NET (P23975 whole entry): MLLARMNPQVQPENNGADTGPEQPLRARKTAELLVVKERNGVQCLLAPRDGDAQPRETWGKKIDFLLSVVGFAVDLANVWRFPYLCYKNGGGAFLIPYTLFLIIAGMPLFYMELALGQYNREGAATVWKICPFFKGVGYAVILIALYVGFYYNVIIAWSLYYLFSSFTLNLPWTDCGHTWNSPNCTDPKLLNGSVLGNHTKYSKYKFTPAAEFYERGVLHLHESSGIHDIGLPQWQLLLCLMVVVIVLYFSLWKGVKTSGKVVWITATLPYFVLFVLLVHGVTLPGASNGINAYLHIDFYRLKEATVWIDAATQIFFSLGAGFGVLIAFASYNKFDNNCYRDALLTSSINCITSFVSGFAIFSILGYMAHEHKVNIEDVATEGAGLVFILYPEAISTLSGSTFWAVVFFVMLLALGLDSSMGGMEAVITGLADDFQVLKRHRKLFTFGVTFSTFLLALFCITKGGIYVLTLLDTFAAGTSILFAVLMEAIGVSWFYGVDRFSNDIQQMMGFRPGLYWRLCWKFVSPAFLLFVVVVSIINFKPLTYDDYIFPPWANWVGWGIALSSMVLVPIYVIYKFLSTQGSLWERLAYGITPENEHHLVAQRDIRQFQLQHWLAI
Chain of Beta3 (P13945 whole entry): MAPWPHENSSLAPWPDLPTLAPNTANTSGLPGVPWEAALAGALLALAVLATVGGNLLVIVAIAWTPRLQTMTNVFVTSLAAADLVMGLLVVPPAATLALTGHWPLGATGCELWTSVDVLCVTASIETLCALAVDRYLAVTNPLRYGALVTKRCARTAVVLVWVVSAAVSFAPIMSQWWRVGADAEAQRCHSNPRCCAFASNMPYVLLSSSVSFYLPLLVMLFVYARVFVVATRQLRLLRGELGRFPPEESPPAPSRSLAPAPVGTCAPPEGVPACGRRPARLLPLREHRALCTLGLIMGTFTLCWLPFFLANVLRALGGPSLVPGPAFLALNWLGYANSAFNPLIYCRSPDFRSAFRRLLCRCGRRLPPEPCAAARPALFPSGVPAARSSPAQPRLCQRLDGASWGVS

## COc1cc(N)c(Cl)cc1C(=O)NC1CCN(CCCOc2ccc(F)cc2)CC1OC (stereo not shown) [Cisapride, reference compound]
hERG channel; human
  Hill Slope: 1.01 ± 0.07

## Fc1ccc([C@@H]2CCNC[C@H]2COc2ccc3c(c2)OCO3)cc1 [paroxetine, reference compound]
[1]
  Freezing behavior during the extinction retention session (SPS-induced deficit): did not reverse
  Freezing behavior during the extinction session (SPS-induced deficit): did not reverse
  Shock reactivity during acquisition compared to the control group: no effect

## Nc1nc2ccc(CN[C@@H]3CO[C@H](C(c4ccc(F)cc4)c4ccc(F)cc4)C[C@H]3O)cc2s1 [D-578, (2S,4R,5R)-5-(((2-aminobenzo[d]thiazol-6-yl)methyl)amino)-2-(bis(4-fluorophenyl)methyl)tetrahydro-2H-pyran-4-ol]
D1
  inhibition at 10 µM: 11%
5HT5a
  inhibition at 10 µM: 35.2%
V1A
  inhibition at 10 µM: 44.6%
SERT
  Ki: 16.2 ± 1.5 nM
H4
  inhibition at 10 µM: 2.4%
V2
  inhibition at 10 µM: 21%
μ-Opioid
  inhibition at 10 µM: 11.7%
5HT7
  inhibition at 10 µM: 28.9%
M1
  inhibition at 10 µM: 97.2%
Alpha2C
  Ki: 2010 nM
Alpha2C; [4]
  inhibition at 10 µM: 72%
Cloned human SERT
  Ki: 20.6 ± 3.8 nM
Alpha1D
  inhibition at 10 µM: 24.7%
Alpha2B
  inhibition at 10 µM: 6.3%
5HT1b
  inhibition at 10 µM: 13.6%
Alpha1A
  inhibition at 10 µM: 18.6%
M2
  inhibition at 10 µM: 20.9%
5HT1d
  Ki: 702 nM
5HT1d; [4]
  inhibition at 10 µM: 72%
Cloned human NET
  Ki: 6.1 ± 1.14 nM
Cloned human NET; cloned human transporters
  Times more potent at NET compared to DAT and SERT: 3-4 times
H3
  inhibition at 10 µM: 19.6%
κ-opioid
  Ki: 1390 nM
κ-opioid; [4]
  inhibition at 10 µM: 68.9%
Beta1
  inhibition at 10 µM: 45.6%
M5
  Ki: > 10000 nM
M5; [4]
  inhibition at 10 µM: 84.4%
Cloned human DAT
  Ki: 29.6 ± 6.95 nM
D2
  Ki: 773 nM
D2; [4]
  inhibition at 10 µM: 62.3%
D5
  inhibition at 10 µM: 37.4%
BZP Rat Brain Site
  % Inhibition of Binding at 10 μM D-578: 28.8%
D4
  inhibition at 10 µM: 20.9%
DAT
  Ki: 16.2 ± 2 nM
[2]; 10 mg/kg p.o.
  Immobility in the rat forced swimming test compared to vehicle: significantly reduced
[2]; 15 mg/kg p.o.
  Immobility in the rat forced swimming test compared to vehicle: significantly reduced
[2]; 25 mg/kg PO, forced swimming test in rats
  Reduction of immobility compared to control: greater than 90%
[2]; 25 mg/kg p.o.
  Immobility in the rat forced swimming test compared to vehicle: marked reduction of immobility
5HT2c
  Ki: 73 nM
5HT2c; [4]
  inhibition at 10 µM: 96.3%
5HT6
  inhibition at 10 µM: 12.8%
GABA A
  % Inhibition of Binding at 10 μM D-578: 2.3%
D3
  Ki: 2610 nM
D3; [4]
  inhibition at 10 µM: 56.4%
Oxytocin
  Ki: > 10000 nM
Oxytocin; [4]
  inhibition at 10 µM: 53.1%
Alpha1B
  inhibition at 10 µM: 38.3%
5HT2b
  Ki: 425 nM
5HT2b; [4]
  inhibition at 10 µM: 80.3%
Beta2
  Ki: > 10000 nM
Beta2; [4]
  inhibition at 10 µM: 59.4%
M3
  inhibition at 10 µM: 7.5%
mGlur5
  inhibition at 10 µM: 52.8%
hERG channel; Thallium flux assay
  Inhibition of the hERG channel (in words): almost no inhibition
hERG channel; Tl+ flux assay, inhibition of hERG channel
  Hill Slope: 1.471 ± 0.23
5HT1a
  inhibition at 10 µM: 19.9%
[3]
  Oral absorption and brain penetration: gets absorbed orally and penetrates into the brain well
M4
  Ki: > 10000 nM
M4; [4]
  inhibition at 10 µM: 55%
δ-opioid
  inhibition at 10 µM: 24.1%
V1B
  inhibition at 10 µM: 7.8%
5HT3
  inhibition at 10 µM: 8.5%
Alpha2A
  inhibition at 10 µM: 22.6%
Beta3
  Ki: 2700 nM
Beta3; [4]
  inhibition at 10 µM: 59.8%
H2
  Ki: 42 nM
H2; [4]
  inhibition at 10 µM: 94.1%
5HT2a
  Ki: 1640 nM
5HT2a; [4]
  inhibition at 10 µM: 62.5%
[1]
  Freezing behavior during the extinction retention session (SPS-induced deficit): froze significantly less
  Freezing behavior during the extinction session (SPS-induced deficit): froze less
  Shock reactivity during acquisition compared to the control group: no effect
Locomotor activity
  Locomotor activity, distance travelled vs vehicle: not significantly different from vehicle
PBR
  inhibition at 10 µM: 10.6%
H1
  inhibition at 10 µM: 11%
